Data as given in ChEMBL document CHEMBL1144766, “Discovery of quinolinediones exhibiting a heat shock response and angiogenesis inhibition” (J Med Chem, 2008).
The source made the active and inactive calls. No cut-off for these calls is given here.

Key:
[1] = molecular target: Heat shock protein HSP 90-beta (Homo sapiens) (UniProt P08238); test: Binding affinity to N-terminal ATP binding site of Hsp90 at 100 uM after 30 mins
Outline: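 Compounds were made up in DMSO at 35 mM (stock) just before use and added to whole cell lysates at 100 µM final. Lysates were held on ice for 30 min, then incubated with geldanamycin-derivatized agarose beads at 4 °C with rocking for 60 min. Beads were washed, and eluted proteins were run on gels and blotted for Hsp90. Loss of the Hsp90 band indicated competition.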

[2] = (§1) Cytotoxicity against human NCI60 cells; format: functional; conditions: for TGI: read-out: Log TGI (converted)
[3] = test system: NCI60; test: as §1; format: functional
[4] = test system: HUVEC; test: Growth inhibition of HUVEC after 48 hrs by sulforhodamine B assay; format: cell-based; conditions: human
Outline: (§2)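 Sulforhodamine B assay. Cells were seeded and incubated 24 h, then exposed to serial compound dilutions for 48 h. Plates were fixed with trichloroacetic acid, stained with SRB and read for optical density. GI50 was calculated from the OD data as the concentration giving 50% reduction in net protein increase. HUVEC were grown in EGM-2.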

[5] = test system: NCI-H460; test: Growth inhibition of human NCI-H460 cells after 48 hrs by sulforhodamine B assay; format: functional; outline: as §2
[6] = test system: MCF7; test: Growth inhibition of human MCF7 cells after 48 hrs by sulforhodamine B assay; format: functional; outline: as §2
[7] = test system: HUVEC; test: Effect on HUVEC growth at 10 ug/ml relative to control; format: functional, Homo sapiens
[8] = test system: HUVEC; test: Antiangiogenic activity in HUVEC assessed as cord length at 1.0 ug/ml after 24 hrs relative to control; format: functional, cell-based; conditions: Homo sapiens
Outline: (§3)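 HUVEC grown in EGM-2. Matrigel was gelled in wells (15 min room temperature, then 30 min at 37 °C) and seeded with HUVEC at 2 × 10⁵ cells/mL. Compound was added in culture medium. After 24 h, cords and junctions were imaged by inverted microscope and digital camera. Cord length and junction number were measured relative to untreated controls.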

[9] = test system: HUVEC; test: Antiangiogenic activity in HUVEC assessed as number of junctions at 1.0 ug/ml after 24 hrs relative to control; format: functional, Homo sapiens; outline: as §3
[10] = test system: HUVEC; test: Effect on HUVEC growth at 1.0 ug/ml relative to control; format: functional, Homo sapiens
[11] = test system: HUVEC; test: Antiangiogenic activity in HUVEC assessed as cord length at 0.1 ug/ml after 24 hrs relative to control; format: functional, cell-based; conditions: Homo sapiens; outline: as §3
[12] = test system: HUVEC; test: Antiangiogenic activity in HUVEC assessed as number of junctions at 0.1 ug/ml after 24 hrs relative to control; format: functional, Homo sapiens; outline: as §3
[13] = test system: HUVEC; test: Effect on HUVEC growth at 0.1 ug/ml relative to control; format: functional, Homo sapiens
[14] = test system: HUVEC; test: Antiangiogenic activity in HUVEC assessed as cord length at 0.01 ug/ml after 24 hrs relative to control; format: functional, cell-based; conditions: Homo sapiens; outline: as §3
[15] = test system: HUVEC; test: Antiangiogenic activity in HUVEC assessed as number of junctions at 0.01 ug/ml after 24 hrs relative to control; format: functional; outline: as §3
[16] = test system: HUVEC; test: Effect on HUVEC growth at 0.01 ug/ml relative to control; format: functional, Homo sapiens
[17] = test system: HUVEC; test: Antiangiogenic activity in HUVEC assessed as cord length at 0.001 ug/ml after 24 hrs relative to control; format: functional, cell-based; conditions: Homo sapiens; outline: as §3
[18] = test system: HUVEC; test: Antiangiogenic activity in HUVEC assessed as number of junctions at 0.001 ug/ml after 24 hrs relative to control; format: functional, cell-based; conditions: Homo sapiens; outline: as §3
[19] = test system: HUVEC; test: Effect on HUVEC growth at 0.001 ug/ml relative to control; format: functional, Homo sapiens
[20] = test system: HUVEC; test: Antiangiogenic activity in HUVEC assessed as cord length at 10 ug/ml after 24 hrs relative to control; format: functional, Homo sapiens; outline: as §3

Heat shock protein HSP 90-beta (Homo sapiens), sequence (P08238 whole entry): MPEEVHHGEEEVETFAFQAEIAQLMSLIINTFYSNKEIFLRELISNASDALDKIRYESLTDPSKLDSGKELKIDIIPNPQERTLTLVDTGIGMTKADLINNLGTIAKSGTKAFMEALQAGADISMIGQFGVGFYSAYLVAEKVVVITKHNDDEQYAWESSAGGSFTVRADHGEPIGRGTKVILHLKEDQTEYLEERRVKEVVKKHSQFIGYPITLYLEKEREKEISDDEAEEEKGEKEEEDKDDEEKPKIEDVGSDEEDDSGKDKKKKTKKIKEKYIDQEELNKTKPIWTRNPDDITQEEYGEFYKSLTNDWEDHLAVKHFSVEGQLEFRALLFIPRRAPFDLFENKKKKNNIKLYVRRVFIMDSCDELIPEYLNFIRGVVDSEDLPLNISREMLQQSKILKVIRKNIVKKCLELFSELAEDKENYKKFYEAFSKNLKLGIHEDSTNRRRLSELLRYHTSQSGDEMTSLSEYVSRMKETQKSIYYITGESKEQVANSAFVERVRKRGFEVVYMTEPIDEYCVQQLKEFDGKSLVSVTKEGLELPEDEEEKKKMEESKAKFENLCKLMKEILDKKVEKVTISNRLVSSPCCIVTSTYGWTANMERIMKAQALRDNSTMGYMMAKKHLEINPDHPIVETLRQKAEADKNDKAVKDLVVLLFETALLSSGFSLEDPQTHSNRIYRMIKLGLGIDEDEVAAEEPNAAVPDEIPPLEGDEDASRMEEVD

Row | SMILES | Activity [1] | GI50 [2] [µM] | LC50 [2] [µM] | TGI [2] [µM] | also measured
1 | COc1cc(CNC2=CC(=O)c3ccc(-c4ccccc4)nc3C2=O)cc(OC)c1OC | inactive | 57.5 | – | – | Activity [3]: inactive
2 | O=C1C(NCc2ccccc2)=CC(=O)c2nc(-c3ccccc3)ccc21 | inactive | 1.7 | 66.1 | 15.5 | –
3 | O=C1C(N2CC2)=CC(=O)c2nc(-c3ccccc3)ccc21 | inactive | 0.0275 | 2.04 | 0.324 | –
4 | COc1cc(-c2ccc3c(n2)C(=O)C=C(N2CC2)C3=O)cc(OC)c1OC | inactive | 0.589 | 5.5 | 1.78 | –
5 | Cc1cc2c(nc1-c1ccccc1)C(=O)C=C(N1CC1)C2=O | inactive | – | – | – | –
6 | COc1cc2c(nc1-c1ccccc1)C(=O)C(N1CC1)=CC2=O | inactive | 0.525 | 4.9 | 1.66 | –
7 | O=C1C=C(NCc2ccccc2)C(=O)c2nc(-c3ccccc3)ccc21 | inactive | 33.1 | – | – | Activity [3]: inactive
8 | COc1cc(CNC2=CC(=O)c3nc(-c4ccccc4)ccc3C2=O)cc(OC)c1OC | inactive | 2.34 | 66.1 | 15.5 | –
9 | C=CCNC1=CC(=O)c2nc(-c3ccccc3)ccc2C1=O | inactive | 1.91 | 43.7 | 14.1 | –
10 | O=C1C(N2CC2)=CC(=O)c2nc(-c3ccc(-c4ccccc4)cc3)ccc21 | inactive | 7.94 | 64.6 | 26.9 | –
11 | COc1cc2c(nc1C)C(=O)C(N1CC1)=CC2=O | inactive | 0.275 | 4.37 | 0.832 | –
12 | Cc1ccc2c(n1)C(=O)C=C(N1CC1)C2=O | inactive | 0.513 | 7.94 | 2.04 | –
13 | COC1=CC(=O)c2nc(-c3cc(OC)c(OC)c(OC)c3)ccc2C1=O | inactive | – | – | – | Activity [4]: 0.28 µg/mL; Activity [5]: 1.9 µg/mL; Activity [6]: 0.24 µg/mL; Activity [7]: 23%; Activity [8]: inactive; Activity [9]: 50%; Activity [10]: 2%; Activity [11]: inactive; Activity [12]: 50%; Activity [13]: 90%; Activity [14]: inactive; Activity ([15]; Homo sapiens): inactive; Activity [16]: 117%; Activity [17]: inactive; Activity [18]: inactive; Activity [19]: 106%
14 | COCCCNC1=CC(=O)c2ccc(-c3ccccc3)nc2C1=O | inactive | 5.5 | 70.8 | 28.8 | –
15 | COCCCNC1=CC(=O)c2nc(-c3ccccc3)ccc2C1=O | inactive | 3.55 | 66.1 | 19.1 | –
16 | O=C1C(N2CCCC2)=CC(=O)c2nc(-c3ccccc3)ccc21 | inactive | 44.7 | – | – | Activity [3]: inactive
17 | COc1cc(-c2ccc3c(n2)C(=O)C(NCc2ccccc2)=CC3=O)cc(OC)c1OC | inactive | 2.69 | – | 63.1 | Activity [3]: inactive; Activity [4]: 1.9 µg/mL; Activity [5]: 0.43 µg/mL; Activity [6]: 0.35 µg/mL; Activity [20]: 75%; Activity [7]: 14%; Activity [8]: inactive; Activity [9]: 50%; Activity [10]: 64%; Activity [11]: inactive; Activity [12]: 50%; Activity [13]: 91%; Activity [14]: inactive; Activity [15]: 50%; Activity [16]: 118%; Activity [17]: inactive; Activity [18]: inactive; Activity [19]: 102%
18 | COc1cc(-c2ccc3c(n2)C(=O)C=C(NCc2ccccc2)C3=O)cc(OC)c1OC | inactive | – | – | – | Activity [3]: inactive; Activity [4]: 1.9 µg/mL; Activity [5]: 0.65 µg/mL; Activity [6]: 0.52 µg/mL; Activity [20]: 75%; Activity [7]: 13%; Activity [8]: inactive; Activity ([9]; Homo sapiens): inactive; Activity [10]: 64%; Activity [11]: inactive; Activity ([12]; Homo sapiens): inactive; Activity [13]: 64%; Activity [14]: inactive; Activity ([15]; Homo sapiens): inactive; Activity [16]: 92%; Activity [17]: inactive; Activity [18]: inactive; Activity [19]: 104%
19 | O=C1C=C(N2CC2)C(=O)c2nc(-c3ccccc3)ccc21 | inactive | 0.0851 | 17.8 | 3.31 | –
